PRMT1 inh: blocks human protein arginine methyltransferase 1 | Q99873 | recombinant PRMT1, activity-based probe fluorescence polarization | inhibition, % at 2.79 µM | actives 1.3% (n = 370,000);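 active means inhibition above about 21% made by adding two undisclosed values, limit read from the data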
PAD4 FP inh: inhibitors of human PAD4 | Q9UM07 | recombinant PAD4, RCA probe fluorescence polarization | inhibition, % at 6.36 µM | actives 0.41% (n = 330,000) | AID 485272;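 active means percent inhibition above a cutoff equal to the mean of all tested compounds plus 3 SD, cut at about 15% in these data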;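 further: 0% = PAD4 with RCA probe and DMSO and 100% = probe without PAD4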
TDP2 absorb: TDP2 (human) inhibition, absorbance primary screen; O95551; recombinant TDP2, T5PNP hydrolysis, p-nitrophenol absorbance 415 nm; inhibition, % at 12.8 µM; actives 0.34% (n = 370,000);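 active means inhibition above the mean of all tested compounds plus 3 SD, set per campaign, cut at about 25% in these data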;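 further: 0% = DMSO with enzyme and 100% = buffer with substrate but no TDP2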
Target sequence (O95551 whole entry, looked up): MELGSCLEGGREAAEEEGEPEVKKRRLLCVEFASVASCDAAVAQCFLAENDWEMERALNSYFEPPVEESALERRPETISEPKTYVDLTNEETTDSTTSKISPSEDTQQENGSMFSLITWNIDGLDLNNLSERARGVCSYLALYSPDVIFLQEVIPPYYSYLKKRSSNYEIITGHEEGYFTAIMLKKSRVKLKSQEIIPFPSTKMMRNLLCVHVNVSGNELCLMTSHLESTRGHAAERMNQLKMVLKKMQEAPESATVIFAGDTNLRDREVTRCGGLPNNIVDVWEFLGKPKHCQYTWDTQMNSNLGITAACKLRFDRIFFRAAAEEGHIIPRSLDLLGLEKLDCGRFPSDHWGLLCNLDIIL
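Read-out basis: percent inhibition. System: recombinant human TDP2. Buffer or medium: Mg2+-containing Tris-HCl buffer, pH 7.5. Repeats: single replicate. Timing: reaction 2 h, 37 °C. Benchmarks: high control without enzyme, low control DMSO plus TDP2. Probe or stimulus: 5 mM T5PNP. Doses: 12.8 µM only. Measured by: epi absorbance of p-nitrophenol freed from T5PNP by hydrolysis.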
Apaf-1 inh: inhibitors of human Apaf-1 apoptosome; reconstituted apoptosome caspase-3 activity, DEVD-Rh110 fluorescence; O14727; actives 0.71% (n = 330,000); inhibition, % at 20 µM; active means inhibition of at least 40% at 20 µM;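 further: plate controls were DMSO wells for no effect and DEVD-CHO caspase inhibitor wells for full effect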
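System: Apoptosome proteins | Medium: Hepes pH 7.5 with detergent and BSA | Also added: Cytochrome c trigger plus (Z-DEVD)2-Rh110 caspase-3 substrate | Incubation: 30 min compound preincubation, 50 min activation, room temperature | Detection: Rhodamine 110 fluorescence at Ex 480/Em 540 nm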
GSTO1 inh: GSTO1 inhibition, counter-screen for RBBP9 inhibitors | recombinant GSTO1, activity-based probe fluorescence polarization | actives 1.1% (n = 300,000) | inhibition, % at 5.96 µM;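 active means inhibition above the campaign mean inhibition plus 3 SD, cut at about 35% in these data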;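 further: 0% = GSTO1-1 with DMSO and 100% = wells lacking GSTO1-1 enzyme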
Apaf-1 inh conf: Apaf-1 inhibition, single-dose confirmed | shares compounds with Apaf-1 inh | reconstituted apoptosome, caspase-3 DEVD-Rh110 fluorescence | inhibition, % at 20 µM | actives 25% (n = 1,800);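 active means mean inhibition of at least 40% at 20 µM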;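 further: plate controls were DMSO wells for no effect and DEVD-CHO caspase inhibitor control wells for full effect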
Rh110 interf inh: Rh110 signal interference in Apaf-1 inhibitor counter-screen. shares compounds with Apaf-1 inh. Rh110 fluorescence interference, quenched caspase reaction. activation (fluorescence interference), % at 20 µM. 1,800 tested, under 10 active;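 active means signal rise of 40% or more at 20 µM, treated as a fluorescence artifact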
Fluor interf inh: shows fluorescence interference in the Apaf-1 inhibitor assay format. AID 588538. 460 tested, under 10 active. fluorescence interference counterscreen, Apaf-1 assay format. IC50, µM. shares compounds with Apaf-1 inh; call rule not given here
PRMT1 confirm: PRMT1 (human) inhibition, FP confirmation; inhibition, % at 2.79 µM; shares compounds with PRMT1 inh; recombinant His-PRMT1, activity-based probe fluorescence polarization; actives 42% (n = 3,300);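 active means mean inhibition across replicates above the hit cutoff derived for the earlier primary screen, cut at about 22% in these data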
* hit, by the source's call; . = not tested or not shown. A selection: hits, their analogues and other compounds. The true share with any hit is near 2.6%.

SMILES	PRMT1 inh	PAD4 FP inh	TDP2 absorb	Apaf-1 inh	GSTO1 inh	Apaf-1 inh conf	Rh110 interf inh	others
O[C@H](COc1cccc(Br)c1)CN1CCC(C(O)(c2ccccc2)c2ccccc2)CC1	-1	.	-6	.	.	.	.
Cc1cc(-c2n[nH]c(=S)n2/N=C/c2ccc(C)o2)n[nH]1	-4	1	-10	-14	-2	.	.
O=S(=O)(c1ccc(Cl)s1)N1CCC(c2nc3ccccc3o2)CC1	4	.	6	.	.	.	.
COc1ccccc1NC(=O)c1nc[nH]c1C(=O)Nc1ccccc1OC	1	3	-8	95*	6	0	1
COc1cc(C)c2c(c1C=O)Oc1c(c(C)c(O)c3c1C(O)OC3=O)OC2=O (centres undefined)	38*	-23	-4	56*	11	35	-3	PRMT1 confirm=-5
CCc1ccc2cc(C)cc(C)c2n1	-2	.	4	.	.	.	.
O=C(Nc1cccc(C(F)(F)F)c1)/C(=C\c1ccco1)NC(=O)c1cccs1	21	-3	-1	-7	2	.	.
O=C(CCn1c2c(c3ccccc31)CCCC2)NNC(=O)c1ccc(Cl)c([N+](=O)[O-])c1	2	-4	-5	89*	-2	87*	8	Fluor interf inh=>100
O=C(OCC(=O)N1CCN(S(=O)(=O)c2ccccc2)CC1)c1ccc([N+](=O)[O-])o1	-5	-13	6	80*	14	18	10
COc1ccc(NC(=O)c2cc(-c3ccncc3)nc3ccc(Br)cc23)cc1OC	3	-9	-1	45*	7	12	8
Cc1ccccc1CNC(=O)CN1CCCc2ccccc21	-6	.	10	.	.	.	.
CC1CCN(C(=O)c2ccc3c(c2NCCO)C(=O)c2ccccc2C3=O)CC1	-1	-9	-9	4	0	.	.
CCOC(=O)Nc1ccc(NCc2ccc(F)cc2)nc1N	64*	0	7	96*	12	53*	4	Fluor interf inh=>100;PRMT1 confirm=14
COC(=O)[C@H](CC(C)C)N(CCCc1cn(Cc2ccccc2)nn1)S(=O)(=O)c1ccc(F)cc1Br	0	.	-4	.	.	.	.
COc1ccc(-n2nc3cc(N)c(Br)cc3n2)cc1	2	-9	-1	69*	17	4	4
COC(=O)C1=C(C)N(Cc2cccc(C(F)(F)F)c2)C(=NCc2ccc3c(c2)OCO3)NC1c1cccc(F)c1 (centres undefined)	-4	.	-10	.	.	.	.
CN1CCc2nc(SCC(=O)Nc3cccc(F)c3)c(C#N)c(-c3cccs3)c2C1	65*	5	2	67*	20	10	3	PRMT1 confirm=23*
COCCn1c(SCC(=O)NNC(=O)c2cc(Cl)ccc2OC)nnc1-c1ccncc1	1	0	2	49*	.	36	11
Cc1nnc(N=c2ssnc2Cl)o1	49*	-4	12	50*	.	57*	5	Fluor interf inh=>100;PRMT1 confirm=70*
COc1ccc(C(=O)CSc2nnc(-c3ccccc3)n2-c2ccc(Cl)cc2)cc1	2	.	-1	.	.	.	.
O=C(CC1CCCC1)N[C@@H](Cc1cccnc1)C(=O)N1CCC[C@H]1C(=O)NCCc1ccccc1Cl	5	.	2	.	.	.	.
O=C(c1ccc2nc(-c3ccco3)c(-c3ccco3)nc2c1)N1CCN(c2ccccc2)CC1	54*	-10	-15	40*	14	30	14	PRMT1 confirm=4
CCn1c(=O)n(CC(=O)N2CCN(c3ccc(F)cc3)CC2)c(=O)c2ccccc21	-2	.	-1	.	.	.	.
CCOc1ccc(CCN2C(=O)C(=O)N([C@H](CCCN(C)Cc3ccccc3)CNCc3ccccc3)C[C@@H]2C(C)C)cc1	.	.	.	26	.	.	.
O=C1c2ccccc2-c2nnc(-c3ccc(F)cc3)cc21	1	5	14	78*	10	9	2
SMILES	PRMT1 inh	PAD4 FP inh	TDP2 absorb	Apaf-1 inh	GSTO1 inh	Apaf-1 inh conf	Rh110 interf inh	others
O=C(c1cc(F)ccc1F)N(Cc1ccccn1)CC1CCCO1 (centres undefined)	-7	.	6	.	.	.	.
O=[N+]([O-])c1ccc(N/N=C/c2ccc(O)c(O)c2O)c(S(=O)(=O)N2CCOCC2)c1	35*	.	-8	63*	.	43*	9	Fluor interf inh=>100;PRMT1 confirm=56*
CCOc1ccccc1NC(=O)c1nc[nH]c1C(=O)Nc1ccccc1OCC	.	-11	.	8	4	.	.
O=C(NCCN1CCOCC1)c1cccc(S(=O)(=O)N(Cc2ccccc2)c2ccccc2)c1	-1	0	6	4	10	.	.
Cc1cccc(S(=O)(=O)C(C#N)c2nc3ccccc3nc2N2CCCC2)c1 (centres undefined)	25*	-9	-5	55*	4	20	5	PRMT1 confirm=5
C#CCOCCOCCOCCNc1nc(N2CCN(C(=O)CCCCCCCCCCNC(=O)[C@@H](CCSC)n3cc(CCO)nn3)CC2)nc(N2CCN(C(=O)CCCCCCCCCCNC(=O)[C@H](CCC(=O)O)n3cc(CCCCCN)nn3)CC2)n1	.	3	.	62*	-7	21	1
